Screens: PubChem, several laboratories
PHOSPHO1 block – PHOSPHO1 (human) inhibition. AID 1565. recombinant PHOSPHO1, absorbance phosphatase assay. inhibition, % at 13.3 µM. 1.1% of 290,000 active. Q8TCT1; in the data active = inhibition above about 60%
Target sequence (Q8TCT1 whole entry, looked up): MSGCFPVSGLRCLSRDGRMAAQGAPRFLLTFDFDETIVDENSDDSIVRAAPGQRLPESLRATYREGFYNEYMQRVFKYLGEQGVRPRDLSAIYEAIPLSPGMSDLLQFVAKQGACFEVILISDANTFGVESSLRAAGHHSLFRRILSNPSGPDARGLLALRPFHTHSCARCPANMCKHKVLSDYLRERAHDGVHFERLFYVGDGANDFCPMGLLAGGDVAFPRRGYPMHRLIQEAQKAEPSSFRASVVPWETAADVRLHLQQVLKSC
EP2 mod – EP2 receptor (human) modulation | 0.83% of 260,000 active | induction, % at 25 µM | P43116 | EP2-expressing cells, cAMP HTRF FRET, PGE2 co-stimulation;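 active = compounds whose cAMP rise, as percent of the full-agonist control response, exceeds 60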;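 note: rat C6 glioma line stably carrying human EP2 under a CMV promoter; the protocol text gives 20 µM as final concentration; 100% = response of wells given 1 µM PGE2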
Target sequence (P43116 whole entry, looked up): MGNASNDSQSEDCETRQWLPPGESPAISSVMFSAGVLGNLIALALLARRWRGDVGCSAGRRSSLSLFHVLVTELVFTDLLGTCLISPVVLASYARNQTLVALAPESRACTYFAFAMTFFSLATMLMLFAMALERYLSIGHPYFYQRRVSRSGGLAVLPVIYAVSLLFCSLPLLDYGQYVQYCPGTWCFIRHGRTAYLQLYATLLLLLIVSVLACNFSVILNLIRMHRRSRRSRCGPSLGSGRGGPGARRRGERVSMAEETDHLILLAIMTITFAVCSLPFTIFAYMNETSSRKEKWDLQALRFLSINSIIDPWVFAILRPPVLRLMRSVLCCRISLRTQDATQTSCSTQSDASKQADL
HKDC1 inh – blocks human hexokinase HKDC1 activity | AID 493160 | inhibition, % at 20 µM | 0.16% of 340,000 active | recombinant HKDC1, G6PDH/diaphorase resazurin coupled fluorescence | Q2TB90;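 active = inhibition above about 35% when tested at 20 µM, limit read from the data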;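 note: plate controls were DMSO wells with enzyme for no effect and DMSO wells lacking enzyme for full effect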
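System: Recombinant HKDC1 hexokinase | Amount: HKDC1 at 5 µg/mL | Reagent: Glucose with 1 mM ATP | Doses: Single 20 µM dose | Incubation: Reaction time 90 min, room temperature, protected from light | Signal: Coupled resazurin fluorescence, excitation 525 nm, emission 613 nm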
EP2 antag – blocks the human prostaglandin E2 receptor EP2; inhibition, % at 25 µM; C6 glioma cells expressing human EP2, cAMP TR-FRET; cells stimulated with saturating PGE2; 0.52% of 260,000 active; P43116;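 active = percent inhibition above 40 after rounding to a whole number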;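 note: rat C6 glioma host cells with rolipram phosphodiesterase inhibitor present; the protocol text gives 20 µM as final concentration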
Tb hexokinase – T. brucei hexokinase 1 inhibition; 0.11% of 220,000 active; recombinant TbHK1, G6PDH-coupled NADH A340; AID 1430; inhibition, % at 10 µM;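 active = inhibition of 50% or more in the single-dose primary screen; inactive = inhibition below 50%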
PfGluPho inh – PfG6PD (Plasmodium falciparum) enzyme inhibition. 0.78% of 350,000 active. PfGluPho enzyme, NADPH resazurin-diaphorase fluorescence. inhibition, % at 20 µM. AID 504690;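 active = inhibition reaching at least a set limit at 20 µM in the primary screen, cut at about 59% in these data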;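 note: 0% = DMSO wells with substrate and 100% = DMSO wells lacking glucose-6-phosphate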
* = called active by the depositor; ! = repeats disagree. Only some compounds are listed: those with a hit (about 2.5% of all), similar ones and a draw of the others.

What do the screens show for `O=C1OC2(CCCCC2)OC(=O)C1=Cc1ccc([N+](=O)[O-])o1`?
EP2 mod: -96; EP2 antag: 26

How did Cc1ccc2[nH]c3c(=O)n(N)c(C)nc3c2c1 do in these assays?
PHOSPHO1 block: 32; EP2 mod: -17; HKDC1 inh: -6; EP2 antag: 4; Tb hexokinase: -15; PfGluPho inh: 7

How did CCCn1nc(NC(=O)CC(C)C)c2cc3ccccc3nc21 do in these assays?
PHOSPHO1 block: 69*; EP2 mod: -3; HKDC1 inh: -1; EP2 antag: 6; Tb hexokinase: -3; PfGluPho inh: 16

How did COc1cccc(C(=O)Nc2sc3c(c2C(=O)NC2CCS(=O)(=O)C2)CCCC3)c1 (stereo not drawn) do in these assays?
EP2 mod: 20; EP2 antag: 5

Results for CCCn1c(SCc2nc3sc(C)c(C)c3c(=O)[nH]2)nc2ccccc2c1=O ?
PHOSPHO1 block: 69*; EP2 mod: -2; HKDC1 inh: 7; EP2 antag: 5; Tb hexokinase: -1; PfGluPho inh: -8

How did Cc1ccc(-c2csc(N)n2)s1 do in these assays?
PHOSPHO1 block: 71*; EP2 mod: -31; HKDC1 inh: -13; EP2 antag: 4; Tb hexokinase: -2; PfGluPho inh: 26

How did CC(C(=O)Nc1ccccc1Oc1ccccc1)c1ccccc1 (stereo not drawn) do in these assays?
PHOSPHO1 block: -14; EP2 mod: 64*; HKDC1 inh: 6; EP2 antag: 6; Tb hexokinase: 0; PfGluPho inh: -19

What do the screens show for `CCOC(=O)COc1ccc(C2Oc3c(cccc3OC)C=C2[N+](=O)[O-])cc1` (stereo not drawn)?
EP2 mod: -85; EP2 antag: 53*

Results for N#CC1=C2SCN(Cc3ccco3)CN2C(=O)CC1c1ccc(Cl)cc1 (stereo not drawn) ?
PHOSPHO1 block: 76*; EP2 mod: -9; HKDC1 inh: 17; EP2 antag: 7; Tb hexokinase: -2; PfGluPho inh: 54

Results for CCn1c(SCC(=O)N2CCN(c3ccc(Cl)cc3)CC2)nc2ccccc2c1=O ?
PHOSPHO1 block: 66*; EP2 mod: -25; HKDC1 inh: 1; EP2 antag: 19; Tb hexokinase: 3; PfGluPho inh: 4

What do the screens show for `Cc1nnc(NC(=O)c2ccc3ccccc3c2)s1`?
PHOSPHO1 block: 37; HKDC1 inh: 4; PfGluPho inh: 20

Results for CC(=O)Nc1ccc(S(=O)(=O)NNC(=S)NCc2ccco2)cc1 ?
PHOSPHO1 block: 37; HKDC1 inh: 0; PfGluPho inh: -7

What do the screens show for `Nc1ccccc1Sc1nc2ccccc2[nH]1`?
PHOSPHO1 block: 56; EP2 mod: 1; HKDC1 inh: 1; EP2 antag: 7; Tb hexokinase: 4; PfGluPho inh: 62*

Results for Nc1ccc(C(CC(=O)O)n2cccc2)cc1 (stereo not drawn) ?
PHOSPHO1 block: -26; EP2 mod: 14; HKDC1 inh: -1; EP2 antag: 4; Tb hexokinase: 17; PfGluPho inh: -7

How did COc1ccc(S(=O)(=O)N2CCCC(C(=O)NCc3ccccc3Cl)C2)cc1Cl (stereo not drawn) do in these assays?
EP2 mod: -52; EP2 antag: 9

What do the screens show for `O=C(Cn1nnc(-c2cccnc2)n1)N1c2ccccc2CCc2ccccc21`?
EP2 mod: -39; EP2 antag: 7

How did C[C@@]12CC[C@@H]3[C@H](CCC4=CC(=O)CC[C@]43C)[C@H]1CC[C@H]2C(=O)COS(=O)(=O)c1ccc(Br)cc1 do in these assays?
EP2 mod: 17; EP2 antag: 44*

Results for Cc1nnc(N2C(=O)C(O)=C(C(=O)c3ccco3)C2c2ccc(C(C)(C)C)cc2)s1 (stereo not drawn) ?
PHOSPHO1 block: -11; EP2 mod: 12; HKDC1 inh: -1; EP2 antag: 57*; Tb hexokinase: -6; PfGluPho inh: -16

What do the screens show for `N#C/C(C(=O)NCCc1ccccc1)=C1/N=C(NC(=O)c2cccs2)c2ccccc21`?
PHOSPHO1 block: 0; EP2 mod: 63*; HKDC1 inh: -4; EP2 antag: 13; Tb hexokinase: 17; PfGluPho inh: -20

How did CCOc1ccc(C(C)NC(=S)NC2CCCCC2)cc1OCC (stereo not drawn) do in these assays?
PHOSPHO1 block: 32; EP2 mod: 32; HKDC1 inh: 7; EP2 antag: 2; Tb hexokinase: -2; PfGluPho inh: 6

How did CN(C)S(=O)(=O)c1ccc(C(=O)NCc2ccccn2)cc1 do in these assays?
PHOSPHO1 block: 62*; EP2 mod: 23; HKDC1 inh: 12; EP2 antag: 4; Tb hexokinase: 3; PfGluPho inh: 14

How did Nc1c(C(=O)Nc2ccc(Br)cc2)sc2nc(N3CCOCC3)c3c(c12)CCCC3 do in these assays?
PfGluPho inh: 12

What do the screens show for `Cc1onc(-c2ccccc2Cl)c1C(=O)Nc1nnc(C(C)C)s1`?
PHOSPHO1 block: 1; EP2 mod: 15; HKDC1 inh: -1; EP2 antag: 12; Tb hexokinase: -4; PfGluPho inh: -6

How did C/C(=N\NC(=O)c1ccco1)c1ccc(-c2ccccc2)cc1 do in these assays?
PHOSPHO1 block: 32; HKDC1 inh: -2; PfGluPho inh: -2

How did O=C(NC1CCCCC1)N1CCC(n2cnc3cc(F)ccc32)CC1 do in these assays?
EP2 mod: -3; EP2 antag: 11

How did COc1ccc2cc(C(c3nnnn3C3CCCC3)N3CCc4ccccc4C3)c(=O)[nH]c2c1 (stereo not drawn) do in these assays?
PHOSPHO1 block: 98*; EP2 mod: -19; HKDC1 inh: 2; EP2 antag: 6; Tb hexokinase: -24; PfGluPho inh: 15

How did CCOc1cc(-c2nn3cnnc3s2)cc(OCC)c1OCC do in these assays?
PHOSPHO1 block: 20; EP2 mod: 61*; HKDC1 inh: -8; EP2 antag: 7; Tb hexokinase: 1; PfGluPho inh: 15

How did CCc1nn(CC(=O)N2CCOCC2)c(=O)c2cc3oc(C)cc3n12 do in these assays?
EP2 mod: -39; EP2 antag: 6

Results for CCOc1cc(N2CCOCC2)c(OCC)cc1NC(=O)Cc1cccc2ccccc12 ?
PHOSPHO1 block: 35; EP2 mod: 24; HKDC1 inh: 4; EP2 antag: 11; Tb hexokinase: 0; PfGluPho inh: 89*

How did CCSc1ncc(CN2CCN(C3CCCCC3)C(=O)C2)cn1 do in these assays?
EP2 mod: 7; EP2 antag: 8

How did COc1ccccc1NC(=O)CSc1nc2cc(C)ccc2cc1C#N do in these assays?
EP2 mod: 16; EP2 antag: 9

What do the screens show for `CC(C)Oc1ccccc1Cn1c(=O)sc2ccccc21`?
EP2 mod: 83*; EP2 antag: 9

Results for Cc1ccc(O)c(Cc2cc(C)cc(Cc3cc(C)ccc3O)c2O)c1 ?
PfGluPho inh: -14
